Here are results for 1 molecule from publication PMC11247636 (ACS Medicinal Chemistry Letters, 2024).

Each structure is given as a SMILES string.

The subject of data set [1] is L-cystine stone formation in Slc3a1-knockout mouse model of cystinuria. Put plainly: In vivo efficacy in Slc3a1-knockout mouse model of cystinuria. Also on record: species or system Slc3a1-knockout male mice. The conditions noted are these: 150 μmol/kg by gavage daily for 8 weeks.
Data set [2] in a line: L-cystine crystallization inhibition assay. The conditions noted are these: from EC50 values. A digest of the protocol: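 Supersaturated L-cystine (2.9 mM in Millipore water) was incubated with varying test compound concentrations for 72 h at room temperature, then centrifuged. L-cystine remaining in the supernatant was measured. EC50 came from dose–response curves, and relative potency was expressed as a ratio of EC50 values against reference inhibitors.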

Data set [3] can be described thus: Oral bioavailability and pharmacokinetics in Slc3a1-knockout mice. The data set is classed as in vivo. The conditions noted are these: male, mouse, plasma, 150 umol/kg. A digest of the protocol: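 Male Slc3a1-knockout mice (4 per route) received a single oral gavage of 150 μmol/kg in normal saline (100 μL) or a tail-vein iv dose of 30 μmol/kg. About 60 μL saphenous blood was drawn pre-dose and at 5, 15, 30 min and 1, 4, 8, 24 h. Plasma was stored at −80 °C. Parent and mixed-disulfide metabolite were quantified by LC-MS/MS against synthetic metabolite standard. F was derived from oral versus iv exposure.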

Take `N[C@@H](CSSC[C@H](N)C(=O)N1CCC2(CCCN2)CC1)C(=O)N1CCC2(CCCN2)CC1` [compound 3, 8-L-cystinyl bis(1,8-diazaspiro[4.5]decane)]: the Effect on growth result in data set [1] is on record as “no adverse effect on growth”. Also, in data set [1] (water group 28 of 51), the “Mice with stones in treated group” value is recorded as 1 out of 25. Further, in data set [2], the “Fold more potent than CDME in inhibiting L-cystine crystallization” value is listed as “about 120 ×” and the “Fold more potent than LH708 in inhibiting L-cystine crystallization” value is given as “about 2 ×”. Also, in data set [2] (listed as LH1753), the “Fold more potent than CDME in inhibiting L-cystine crystallization” value worked out at 120 × and the “Fold more potent than LH708 in inhibiting L-cystine crystallization” value turned out to be 2 ×. In data set [3], the CL/F was 133 mL/min/kg and the Vd/F was determined as 7 L/kg.

One may read the CL/F as clearance divided by bioavailability, as obtained after extravascular dosing. One may read the Vd/F as the apparent distribution volume after extravascular dosing.
